pEC50: −log10 of the molar value. Activity calls are given as the source filed them. The rule behind the calls is not given here.
molecular target: T1, Transient receptor potential cation channel subfamily V member 1 (Homo sapiens, UniProt Q8NER1); assay: Activation of human TRPV1 expressed in TREx-HEK cells by Fluo-4 AM dye-based Ca2+ imaging assay; type: cell-based; conditions: trex-hek
T1 sequence (Q8NER1 whole entry): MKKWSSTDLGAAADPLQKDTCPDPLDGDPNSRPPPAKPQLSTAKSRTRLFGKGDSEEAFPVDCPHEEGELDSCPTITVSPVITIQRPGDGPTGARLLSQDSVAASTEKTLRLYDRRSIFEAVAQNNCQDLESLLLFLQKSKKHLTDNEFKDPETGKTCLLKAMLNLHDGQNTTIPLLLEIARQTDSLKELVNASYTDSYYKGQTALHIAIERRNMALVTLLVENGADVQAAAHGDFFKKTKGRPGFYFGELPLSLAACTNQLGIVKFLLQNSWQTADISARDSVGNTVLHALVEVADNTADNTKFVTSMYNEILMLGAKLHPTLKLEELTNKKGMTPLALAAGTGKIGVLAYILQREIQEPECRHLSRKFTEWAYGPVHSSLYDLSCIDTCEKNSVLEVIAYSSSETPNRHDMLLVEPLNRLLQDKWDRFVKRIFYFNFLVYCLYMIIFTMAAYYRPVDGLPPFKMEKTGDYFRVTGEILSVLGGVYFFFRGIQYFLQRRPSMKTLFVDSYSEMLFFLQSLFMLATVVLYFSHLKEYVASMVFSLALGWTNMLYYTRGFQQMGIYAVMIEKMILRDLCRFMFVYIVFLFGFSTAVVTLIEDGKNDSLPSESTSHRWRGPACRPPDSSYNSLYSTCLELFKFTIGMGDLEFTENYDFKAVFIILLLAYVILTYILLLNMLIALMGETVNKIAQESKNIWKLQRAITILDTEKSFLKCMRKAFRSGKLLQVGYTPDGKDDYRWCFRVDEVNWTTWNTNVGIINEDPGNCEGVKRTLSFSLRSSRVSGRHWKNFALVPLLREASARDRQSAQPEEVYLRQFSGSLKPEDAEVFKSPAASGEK

Row | SMILES | EC50
1 | CC(C)CN=C=S | Not Active
2 | C=CCCCN=C=S | Not Active
3 | CSCCCN=C=S | Not Active
4 | C=CCCCCN=C=S | Not Active
5 | CSCCCCCN=C=S | Not Active
6 | C=CCCCCCN=C=S | Not Active
7 | CSCCCCCCCN=C=S | Not Active
8 | C=CCCN=C=S | Not Active

molecular target: T2, Transient receptor potential cation channel subfamily A member 1 (Homo sapiens, UniProt O75762); assay: Activation of human TRPA1 expressed in TREx-HEK cells by Fluo-4 AM dye-based Ca2+ imaging assay; type: cell-based; conditions: not given
T2 sequence (O75762 whole entry): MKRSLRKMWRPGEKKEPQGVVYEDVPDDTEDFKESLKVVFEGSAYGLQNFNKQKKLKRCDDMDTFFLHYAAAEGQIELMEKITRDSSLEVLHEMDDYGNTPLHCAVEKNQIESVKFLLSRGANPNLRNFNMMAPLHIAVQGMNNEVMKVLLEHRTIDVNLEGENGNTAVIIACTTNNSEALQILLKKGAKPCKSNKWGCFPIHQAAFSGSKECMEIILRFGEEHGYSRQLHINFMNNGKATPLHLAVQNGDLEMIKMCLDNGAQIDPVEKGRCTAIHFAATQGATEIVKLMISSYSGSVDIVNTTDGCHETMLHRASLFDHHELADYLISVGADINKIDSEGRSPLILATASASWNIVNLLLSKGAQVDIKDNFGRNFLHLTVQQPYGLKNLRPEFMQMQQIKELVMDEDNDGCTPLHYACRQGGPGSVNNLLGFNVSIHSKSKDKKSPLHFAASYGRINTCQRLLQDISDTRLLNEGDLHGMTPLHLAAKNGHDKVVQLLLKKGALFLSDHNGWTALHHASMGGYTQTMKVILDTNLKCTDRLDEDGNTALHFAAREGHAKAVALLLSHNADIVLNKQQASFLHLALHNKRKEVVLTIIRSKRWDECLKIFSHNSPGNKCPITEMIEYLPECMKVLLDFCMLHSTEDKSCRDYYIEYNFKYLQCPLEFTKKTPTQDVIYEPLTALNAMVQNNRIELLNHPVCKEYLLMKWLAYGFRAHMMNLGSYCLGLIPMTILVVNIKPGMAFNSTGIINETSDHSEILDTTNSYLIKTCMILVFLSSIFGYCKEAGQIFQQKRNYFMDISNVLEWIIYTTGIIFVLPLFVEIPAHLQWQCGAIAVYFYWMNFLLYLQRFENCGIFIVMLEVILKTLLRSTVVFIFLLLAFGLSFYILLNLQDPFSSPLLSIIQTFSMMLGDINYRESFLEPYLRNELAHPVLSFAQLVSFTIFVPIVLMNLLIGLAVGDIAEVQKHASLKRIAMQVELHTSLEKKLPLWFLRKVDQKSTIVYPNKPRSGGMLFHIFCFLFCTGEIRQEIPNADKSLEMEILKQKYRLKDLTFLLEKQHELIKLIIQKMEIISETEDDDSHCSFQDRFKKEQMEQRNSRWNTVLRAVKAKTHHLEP

Row | SMILES | pEC50
9 | CC(C)CN=C=S | 6.16
10 | C=CCCCN=C=S | 6.27
11 | CSCCCN=C=S | 6.35
12 | C=CCCCCN=C=S | 5.98
13 | CSCCCCCN=C=S | 6.30
14 | C=CCCCCCN=C=S | 5.98
15 | CSCCCCCCCN=C=S | 6.21
16 | C=CCCN=C=S | 6.44

molecular target: T2, Transient receptor potential cation channel subfamily A member 1; assay: Activation of human TRPA1 expressed in TREx-HEK cells at 1 uM by Fluo-4 AM dye-based Ca2+ imaging assay; type: cell-based; conditions: not given
Outline: (§1)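 Tetracycline-induced (1 μg/mL, 24 h after seeding) TREx HEK cells stably expressing hTRPA1, or TREx HEK cells not expressing TRPA1; Fluo-4 AM 3 μM loading 1 h 37 °C; Ca2+ change read at 37 °C. Response as % of 5 μM ionomycin; mean ± SEM, n = 3−8.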

Row | SMILES | Activity
17 | CC(C)CN=C=S | Active
18 | C=CCCCN=C=S | Active
19 | CSCCCN=C=S | Active
20 | C=CCCCCN=C=S | Active
21 | CSCCCCCN=C=S | Active
22 | C=CCCCCCN=C=S | Active
23 | CSCCCCCCCN=C=S | Active
24 | C=CCCN=C=S | Active

test system: not listed separately; assay: Effect on Ca2+ response in TREx-HEK cells at 1 uM by Fluo-4 AM dye-based Ca2+ imaging assay; type: ADME, cell-based; conditions: human; outline: as §1

Row | SMILES | Activity
25 | CC(C)CN=C=S | Non-toxic
26 | C=CCCCN=C=S | Non-toxic
27 | CSCCCN=C=S | Non-toxic
28 | C=CCCCCN=C=S | Non-toxic
29 | CSCCCCCN=C=S | Non-toxic
30 | C=CCCCCCN=C=S | Non-toxic
31 | CSCCCCCCCN=C=S | Non-toxic
32 | C=CCCN=C=S | Non-toxic

molecular target: T2, Transient receptor potential cation channel subfamily A member 1; assay: Activation of human TRPA1 expressed in TREx-HEK cells at 1 uM in presence of TRPA1 antagonist HC030031 by Fluo-4 AM dye-based Ca2+ imaging assay; type: cell-based; conditions: not given; outline: as §1

Row | SMILES | Activity
33 | CC(C)CN=C=S | inactive
34 | C=CCCCN=C=S | inactive
35 | CSCCCN=C=S | inactive
36 | C=CCCCCN=C=S | inactive
37 | CSCCCCCN=C=S | inactive
38 | C=CCCCCCN=C=S | inactive
39 | CSCCCCCCCN=C=S | inactive
40 | C=CCCN=C=S | inactive

molecular target: T1, Transient receptor potential cation channel subfamily V member 1; assay: Activation of human TRPV1 expressed in TREx-HEK cells at 300 uM by Fluo-4 AM dye-based Ca2+ imaging assay; type: cell-based; conditions: not given
Outline: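 TREx HEK cells stably expressing hTRPV1 (tetracycline 1 μg/mL induction) or parental TREx HEK cells lacking TRPV1, Fluo-4 AM (3 μM, 1 h, 37 °C) loaded; compounds at 300 μM, capsazepine 30 μM co-added where stated; Ca2+ at 37 °C as % of 5 μM ionomycin; mean ± SEM, n = 3−7.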

Row | SMILES | Activity
41 | C=CCCCN=C=S | inactive
42 | CSCCCN=C=S | inactive
43 | C=CCCCCN=C=S | inactive
44 | CSCCCCCN=C=S | inactive
45 | C=CCCCCCN=C=S | inactive
46 | CSCCCCCCCN=C=S | inactive
47 | C=CCCN=C=S | inactive

molecular target: T2, Transient receptor potential cation channel subfamily A member 1; assay: Activation of human TRPA1 expressed in TREx-HEK cells by Fluo-4 AM dye-based Ca2+ imaging assay relative to 100 uM ITC; type: cell-based; conditions: not given

Row | SMILES | max activation
48 | CC(C)CN=C=S | 89%
49 | C=CCCCN=C=S | 90%
50 | CSCCCN=C=S | 94%
51 | C=CCCCCN=C=S | 93%
52 | CSCCCCCN=C=S | 92%
53 | C=CCCCCCN=C=S | 90%
54 | CSCCCCCCCN=C=S | 90%
55 | C=CCCN=C=S | 95%

molecular target: T1, Transient receptor potential cation channel subfamily V member 1; assay: Activation of human TRPV1 expressed in TREx-HEK cells by Fluo-4 AM dye-based Ca2+ imaging assay relative to 10 uM capsaicin; type: cell-based; conditions: not given

Row | SMILES | max activation
56 | CC(C)CN=C=S | inactive
57 | C=CCCCN=C=S | inactive
58 | CSCCCN=C=S | inactive
59 | C=CCCCCN=C=S | inactive
60 | CSCCCCCN=C=S | inactive
61 | C=CCCCCCN=C=S | inactive
62 | CSCCCCCCCN=C=S | inactive
63 | C=CCCN=C=S | inactive

molecular target: Transient receptor potential cation channel subfamily M member 8 (Mus musculus) (UniProt Q8R4D5); assay: Agonist activity at mouse TRPM8 expressed in TREx-HEK cells at 300 uM by Fluo-4 AM dye-based Ca2+ imaging assay; type: cell-based; conditions: not given
Outline: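 Mouse TRPM8 stably expressed in TREx HEK cells, induced with 1 μg/mL tetracycline; Fluo-4 AM 3 μM loading, 1 h, 37 °C; compounds 300 μM freshly diluted from DMSO; Ca2+ change read at 37 °C; ionomycin 5 μM for maximum fluorescence; menthol 100 μM agonist control, BCTC 10 μM antagonist.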

Chain of Transient receptor potential cation channel subfamily M member 8 (Mus musculus) (Q8R4D5 whole entry): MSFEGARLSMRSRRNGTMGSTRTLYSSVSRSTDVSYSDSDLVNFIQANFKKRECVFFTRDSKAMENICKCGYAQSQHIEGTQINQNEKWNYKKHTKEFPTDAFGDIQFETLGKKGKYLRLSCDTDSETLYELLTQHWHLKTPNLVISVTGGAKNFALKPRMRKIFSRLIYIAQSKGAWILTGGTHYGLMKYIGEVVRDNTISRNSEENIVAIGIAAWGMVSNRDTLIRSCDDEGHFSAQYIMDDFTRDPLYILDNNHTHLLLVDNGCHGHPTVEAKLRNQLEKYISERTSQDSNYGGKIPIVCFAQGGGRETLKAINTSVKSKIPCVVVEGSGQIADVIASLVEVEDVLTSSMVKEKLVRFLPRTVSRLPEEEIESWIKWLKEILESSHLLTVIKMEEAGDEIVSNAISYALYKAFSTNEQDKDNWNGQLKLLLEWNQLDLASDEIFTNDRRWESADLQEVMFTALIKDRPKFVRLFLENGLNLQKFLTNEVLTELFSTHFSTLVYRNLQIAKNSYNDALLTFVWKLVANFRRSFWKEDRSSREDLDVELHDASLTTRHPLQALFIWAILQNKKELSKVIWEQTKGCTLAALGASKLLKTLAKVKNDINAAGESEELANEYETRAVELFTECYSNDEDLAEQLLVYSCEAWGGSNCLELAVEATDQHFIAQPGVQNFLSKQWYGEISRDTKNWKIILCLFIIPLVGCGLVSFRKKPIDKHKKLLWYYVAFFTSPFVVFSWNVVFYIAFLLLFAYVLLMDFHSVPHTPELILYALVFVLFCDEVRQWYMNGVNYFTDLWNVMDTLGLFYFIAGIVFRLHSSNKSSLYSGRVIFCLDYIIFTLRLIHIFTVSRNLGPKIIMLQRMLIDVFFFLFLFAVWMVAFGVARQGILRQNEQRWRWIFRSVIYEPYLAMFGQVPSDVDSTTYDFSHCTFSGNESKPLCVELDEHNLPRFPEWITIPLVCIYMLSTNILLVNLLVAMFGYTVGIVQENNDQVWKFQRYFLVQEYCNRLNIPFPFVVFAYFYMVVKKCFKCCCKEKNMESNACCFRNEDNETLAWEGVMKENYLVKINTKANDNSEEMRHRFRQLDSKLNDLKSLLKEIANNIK

Row | SMILES | Activity
64 | CC(C)CN=C=S | inactive
65 | C=CCCCN=C=S | inactive
66 | CSCCCN=C=S | inactive
67 | C=CCCCCN=C=S | inactive
68 | CSCCCCCN=C=S | inactive
69 | C=CCCCCCN=C=S | inactive
70 | CSCCCCCCCN=C=S | inactive
71 | C=CCCN=C=S | inactive

— ChEMBL document CHEMBL3593170 (J Nat Prod, 2015)
